Active and inactive are the calls of the source. The rule behind the calls is not given here.
How the values were obtained:
[1] = molecular target: Free fatty acid receptor 1 (Homo sapiens) (UniProt O14842); assay: Agonist activity at human C-terminal eYFP tagged FFA1 receptor stably expressed in HEK293T cells cotransfected with nano-luciferase assessed as recruitment of beta-arrestin2 at 10 uM followed by TUG-770 addition prior to compound treatment by BRET assay; type: cell-based
[2] = molecular target: T1, Free fatty acid receptor 4 (Homo sapiens) (UniProt Q5NUL3); assay: Agonist activity at human C-terminal eYFP tagged FFA4 receptor stably expressed in HEK293T cells cotransfected with nano-luciferase assessed as recruitment of beta-arrestin2 at 10 uM followed by TUG-891 addition prior to compound treatment by BRET assay; type: cell-based
T1 sequence (whole entry): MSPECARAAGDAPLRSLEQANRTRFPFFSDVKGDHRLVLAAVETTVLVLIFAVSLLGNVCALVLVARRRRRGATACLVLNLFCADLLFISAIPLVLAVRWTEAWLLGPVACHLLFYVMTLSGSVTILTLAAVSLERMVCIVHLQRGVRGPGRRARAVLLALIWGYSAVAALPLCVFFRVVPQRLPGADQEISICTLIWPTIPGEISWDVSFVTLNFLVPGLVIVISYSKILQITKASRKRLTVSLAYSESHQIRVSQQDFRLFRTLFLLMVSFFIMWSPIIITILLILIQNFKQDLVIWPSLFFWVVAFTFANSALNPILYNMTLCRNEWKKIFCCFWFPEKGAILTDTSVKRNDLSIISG

[3] = molecular target: T2, Free fatty acid receptor 2 (Homo sapiens) (UniProt O15552); assay: Agonist activity at human C-terminal eYFP tagged FFA2 receptor stably expressed in Flp-In T-Rex 293 cells assessed as inhibition of forskolin-induced cAMP production at 10 uM after 30 mins by HTR-FRET assay; type: functional, cell-based
T2 sequence (whole entry): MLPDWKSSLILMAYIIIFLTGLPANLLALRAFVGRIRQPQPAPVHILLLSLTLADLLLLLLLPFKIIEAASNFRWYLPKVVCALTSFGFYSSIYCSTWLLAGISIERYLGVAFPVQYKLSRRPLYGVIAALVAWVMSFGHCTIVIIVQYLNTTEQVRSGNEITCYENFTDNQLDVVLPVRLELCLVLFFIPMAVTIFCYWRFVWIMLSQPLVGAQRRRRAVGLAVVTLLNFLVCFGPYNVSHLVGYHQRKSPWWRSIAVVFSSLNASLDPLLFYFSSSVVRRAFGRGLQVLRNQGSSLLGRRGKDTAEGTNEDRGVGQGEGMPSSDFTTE

[4] = molecular target: G-protein coupled receptor 84 (Homo sapiens) (UniProt Q9NQS5); assay: Agonist activity at human C-terminal Gia tagged GPR84 receptor stably expressed in Flp-In T-Rex 293 cells assessed as inhibition of forskolin-induced cAMP production at 10 uM after 45 mins by HTR-FRET assay; type: functional, cell-based
[5] = molecular target: Voltage-dependent L-type calcium channel subunit alpha-1C (Homo sapiens, UniProt Q13936); assay: Displacement of [3H]-PN200-110 from recombinant full length human L-type calcium channel expressed in HEK293 cells at 10 uM incubated for 120 mins by radiometric scintillation counting method; type: cell-based; conditions: hek293, 2 h
[6] = molecular target: T3, Free fatty acid receptor 3 (Homo sapiens) (UniProt O14843)
T3 sequence (whole entry): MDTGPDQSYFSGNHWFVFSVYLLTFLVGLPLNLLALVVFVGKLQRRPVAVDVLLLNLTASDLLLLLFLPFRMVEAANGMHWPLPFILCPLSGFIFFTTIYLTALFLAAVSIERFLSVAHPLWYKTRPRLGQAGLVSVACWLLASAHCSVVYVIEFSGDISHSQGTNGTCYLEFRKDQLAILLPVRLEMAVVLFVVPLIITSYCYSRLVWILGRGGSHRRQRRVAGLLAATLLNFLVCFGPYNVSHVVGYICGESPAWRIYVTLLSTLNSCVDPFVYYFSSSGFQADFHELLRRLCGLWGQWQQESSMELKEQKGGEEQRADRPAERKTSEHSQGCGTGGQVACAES

[7] = molecular target: T3, Free fatty acid receptor 3 (Homo sapiens); assay: (§1) Positive allosteric modulation at human FFA3 receptor stably expressed in Flp-In T-Rex HEK293 cells cotransfected with eYFP assessed as inhibition of forskolin-induced cAMP production measured after 1 hr in presence of 1 uM propionate by fluorescence plate reader assay; type: functional, cell-based
[8] = molecular target: T3, Free fatty acid receptor 3 (Homo sapiens); remark: listed apart in the source
[9] = molecular target: T3, Free fatty acid receptor 3 (Homo sapiens); assay: Negative allosteric modulation at human FFA3 receptor stably expressed in Flp-In T-Rex HEK293 cells cotransfected with eYFP assessed as effect on forskolin-induced cAMP production at 30 uM measured after 1 hr in presence of 3 uM propionate by fluorescence plate reader assay
[10] = Chemical stability of compound in DMSO at 25 degree C measured after 7 days by NMR analysis; type: physicochemical; conditions: read-out: Stability
[11] = Chemical stability of compound in DMSO assessed as compound degradation at 25 degree C measured after 30 days by NMR analysis; type: physicochemical; conditions: 720 h
[12] = molecular target: T4, Free fatty acid receptor 3 (Mus musculus) (UniProt Q3UFD7); assay: Agonist activity at FFA3 in C57/BL6 mouse DRG neurons assessed as increase in intracellular calcium level at 5 uM by Fura-8/AM staining based inverted fluorescence microscopy; type: functional, cell-based
T4 sequence (whole entry): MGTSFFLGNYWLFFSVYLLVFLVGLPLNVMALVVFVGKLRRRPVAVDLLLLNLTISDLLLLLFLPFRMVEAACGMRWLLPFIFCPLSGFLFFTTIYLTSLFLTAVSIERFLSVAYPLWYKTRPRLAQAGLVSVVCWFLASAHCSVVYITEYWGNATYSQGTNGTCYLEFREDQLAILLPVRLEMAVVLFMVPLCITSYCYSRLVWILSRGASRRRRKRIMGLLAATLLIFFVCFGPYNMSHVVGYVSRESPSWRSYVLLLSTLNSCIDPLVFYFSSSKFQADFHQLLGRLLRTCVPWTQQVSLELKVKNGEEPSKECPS
In short: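 Mouse colonic-innervating DRGs (T9–L2), wild-type C57/BL6 and FFA3 knockout, digested with papain/L-cysteine then collagenase/dispase, triturated, cultured overnight on matrigel. Cells loaded with Fura 8-AM (3 μM, 20 min, 37 °C), perfused with HEPES buffer pH 7.4, ligand applied 3 min, then ionomycin 5 μM as positive control. Read-out: relative fluorescence by real-time imaging; N = 3 mice per genotype.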

DRG neuron = assay: Effect on intracellular calcium level in FFA3 knock out C57/BL6 mouse DRG neurons at 5 uM by Fura-8/AM staining based inverted fluorescence microscopy; type: functional, cell-based
In short: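 DRGs from T9–L2 spinal cord of FFA3 knock-out and wild-type C57/BL6 mice; papain/L-cysteine then collagenase/dispase digestion (20 min each, 37 °C), trituration, matrigel coverslips, overnight culture in DMEM/10% FCS. Fura 8-AM (3 μM) loading 20 min, 37 °C; perfusion with HEPES buffer pH 7.4 at room temperature; ligand applied 3 min, then ionomycin 5 μM. Relative fluorescence; N = 3 mice.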

[13] = Chemical stability of compound in DMSO at 4 degree C measured after 7 days by NMR analysis; type: physicochemical; conditions: read-out: Stability
[14] = Chemical stability of compound in DMSO at 4 degree C measured after 30 days by NMR analysis; type: physicochemical; conditions: read-out: Stability
[15] = molecular target: T5, Free fatty acid receptor 3 (Homo sapiens, UniProt O14843); assay: as §1; type: functional, cell-based
T5 sequence (O14843 whole entry): T3 sequence (whole entry)

[16] = molecular target: T5, Free fatty acid receptor 3; assay: Agonist activity at human FFA3 receptor stably expressed in Flp-In T-Rex HEK293 cell membrane assessed as stimulation of [35S]-GTPgammaS binding measured after 1 hr in presence of GDP by liquid scintillation spectrometry
[17] = molecular target: T5, Free fatty acid receptor 3

Chain of G-protein coupled receptor 84 (Homo sapiens) (Q9NQS5 whole entry): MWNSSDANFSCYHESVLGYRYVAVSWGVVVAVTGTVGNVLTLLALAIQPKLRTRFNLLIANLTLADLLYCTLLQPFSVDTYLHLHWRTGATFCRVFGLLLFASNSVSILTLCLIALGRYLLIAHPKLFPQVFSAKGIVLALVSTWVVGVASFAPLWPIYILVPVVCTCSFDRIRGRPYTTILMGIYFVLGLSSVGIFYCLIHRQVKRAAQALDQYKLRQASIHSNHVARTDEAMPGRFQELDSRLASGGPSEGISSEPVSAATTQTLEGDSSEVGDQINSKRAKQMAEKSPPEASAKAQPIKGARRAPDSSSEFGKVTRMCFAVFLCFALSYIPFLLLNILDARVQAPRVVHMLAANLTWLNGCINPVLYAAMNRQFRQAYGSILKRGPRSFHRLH
Chain of Free fatty acid receptor 1 (Homo sapiens) (O14842 whole entry): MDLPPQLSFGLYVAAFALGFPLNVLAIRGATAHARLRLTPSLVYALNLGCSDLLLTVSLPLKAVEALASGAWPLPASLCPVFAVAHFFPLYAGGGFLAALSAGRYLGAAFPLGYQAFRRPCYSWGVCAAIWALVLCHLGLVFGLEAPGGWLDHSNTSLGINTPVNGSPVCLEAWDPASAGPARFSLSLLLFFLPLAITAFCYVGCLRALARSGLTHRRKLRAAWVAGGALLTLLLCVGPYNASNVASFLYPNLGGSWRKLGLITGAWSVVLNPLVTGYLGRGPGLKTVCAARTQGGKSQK
Chain of Voltage-dependent L-type calcium channel subunit alpha-1C (Q13936 whole entry): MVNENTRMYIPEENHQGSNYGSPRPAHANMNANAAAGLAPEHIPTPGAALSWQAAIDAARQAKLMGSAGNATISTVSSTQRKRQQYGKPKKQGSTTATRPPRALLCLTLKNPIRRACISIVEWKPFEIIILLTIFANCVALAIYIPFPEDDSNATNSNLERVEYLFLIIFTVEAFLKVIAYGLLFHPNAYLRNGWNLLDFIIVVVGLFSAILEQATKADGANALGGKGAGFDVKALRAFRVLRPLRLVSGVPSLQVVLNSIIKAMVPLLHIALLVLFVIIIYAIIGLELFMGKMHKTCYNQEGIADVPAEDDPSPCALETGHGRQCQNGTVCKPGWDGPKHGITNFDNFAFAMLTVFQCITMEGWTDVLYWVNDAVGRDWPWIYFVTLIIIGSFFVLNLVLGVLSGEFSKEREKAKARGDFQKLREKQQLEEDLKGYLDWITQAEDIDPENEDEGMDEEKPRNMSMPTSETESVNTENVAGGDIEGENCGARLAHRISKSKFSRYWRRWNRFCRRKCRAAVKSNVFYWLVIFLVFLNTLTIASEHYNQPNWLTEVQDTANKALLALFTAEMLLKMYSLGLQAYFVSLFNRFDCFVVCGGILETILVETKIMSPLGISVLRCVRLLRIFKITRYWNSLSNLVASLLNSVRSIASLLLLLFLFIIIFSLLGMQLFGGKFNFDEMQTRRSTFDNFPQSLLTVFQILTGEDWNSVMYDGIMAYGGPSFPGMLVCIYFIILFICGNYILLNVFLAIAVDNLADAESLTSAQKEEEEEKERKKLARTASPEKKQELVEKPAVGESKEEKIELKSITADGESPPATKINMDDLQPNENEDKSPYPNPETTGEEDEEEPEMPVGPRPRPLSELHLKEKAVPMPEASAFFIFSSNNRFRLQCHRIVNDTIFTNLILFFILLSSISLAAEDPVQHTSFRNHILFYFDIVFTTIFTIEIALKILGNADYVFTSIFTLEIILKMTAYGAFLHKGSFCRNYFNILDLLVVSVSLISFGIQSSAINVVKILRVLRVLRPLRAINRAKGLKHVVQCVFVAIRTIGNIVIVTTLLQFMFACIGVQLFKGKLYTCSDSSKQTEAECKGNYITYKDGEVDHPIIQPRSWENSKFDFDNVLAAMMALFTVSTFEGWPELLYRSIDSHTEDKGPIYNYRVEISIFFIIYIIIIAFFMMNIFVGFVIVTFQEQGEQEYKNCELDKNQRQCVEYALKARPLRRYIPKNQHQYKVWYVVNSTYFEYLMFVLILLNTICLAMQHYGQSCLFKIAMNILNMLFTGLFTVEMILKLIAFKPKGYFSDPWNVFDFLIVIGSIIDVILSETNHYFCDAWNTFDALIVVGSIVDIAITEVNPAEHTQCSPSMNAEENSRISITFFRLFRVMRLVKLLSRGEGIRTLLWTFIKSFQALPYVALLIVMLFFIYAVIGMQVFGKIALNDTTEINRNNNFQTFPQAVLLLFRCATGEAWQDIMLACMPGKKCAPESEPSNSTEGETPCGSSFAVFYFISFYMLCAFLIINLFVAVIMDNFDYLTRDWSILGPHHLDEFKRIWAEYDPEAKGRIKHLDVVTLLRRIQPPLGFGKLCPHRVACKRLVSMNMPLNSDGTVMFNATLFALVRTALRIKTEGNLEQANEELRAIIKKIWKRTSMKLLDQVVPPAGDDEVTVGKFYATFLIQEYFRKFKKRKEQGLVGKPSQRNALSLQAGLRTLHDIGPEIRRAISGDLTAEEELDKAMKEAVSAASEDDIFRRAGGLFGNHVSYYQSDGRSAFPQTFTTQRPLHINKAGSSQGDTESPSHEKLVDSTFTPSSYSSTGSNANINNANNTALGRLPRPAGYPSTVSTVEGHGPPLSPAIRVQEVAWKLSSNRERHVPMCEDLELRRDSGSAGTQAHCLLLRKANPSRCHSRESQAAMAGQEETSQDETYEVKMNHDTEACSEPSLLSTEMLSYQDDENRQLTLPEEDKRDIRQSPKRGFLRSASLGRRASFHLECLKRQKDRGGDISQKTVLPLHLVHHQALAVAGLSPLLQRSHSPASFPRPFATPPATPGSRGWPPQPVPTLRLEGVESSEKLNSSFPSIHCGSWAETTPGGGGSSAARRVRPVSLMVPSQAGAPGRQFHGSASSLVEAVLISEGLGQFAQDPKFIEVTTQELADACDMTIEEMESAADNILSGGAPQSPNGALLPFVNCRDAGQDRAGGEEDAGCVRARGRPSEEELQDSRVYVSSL

## CC1=C(C(=O)Nc2cc(Cl)ccc2Cl)C(c2ccco2)C2=C(CCCC2=O)N1 (centres undefined)
[1]
  Activity: inactive
[2]
  Activity: inactive
[3]
  Activity: inactive
[4]
  Activity: inactive
[5]
  inhibition (INH): Not Active

## COC(=O)C1=C(C)NC2=C(C(=O)CCC2)C1CC(C)C (centres undefined)
[6]
  pEC50: inactive

## CC1=C(C(=O)Nc2cc(Cl)ccc2Cl)C(CN)C2=C(CCCC2=O)N1 (centres undefined)
[6]
  pEC50: inactive

## CC1=C(C(=O)c2ccccc2)C(CC(C)C)C2=C(CCCC2=O)N1 (centres undefined)
[6]
  pEC50: inactive

## CC1=C(C(=O)Nc2cc(Cl)ccc2Cl)C(C2CCCC2)C2=C(CCCC2=O)N1 (centres undefined)
[1]
  Activity: inactive
[2]
  Activity: inactive
[3]
  Activity: inactive
[4]
  Activity: inactive
[5]
  inhibition (INH): Not Active

## Cc1ccccc1NC(=O)c1c(C)nc2c(c1-c1ccco1)C(=O)CCC2
[7]
  pEC50: inactive
[6]
  pEC50: inactive

## CC1=C(C(=O)Nc2cc(Cl)ccc2Cl)C(CC2CCNCC2)C2=C(CCCC2=O)N1 (centres undefined)
[6]
  pEC50: inactive

## CC1=C(C(=O)Nc2ccccc2C)C(c2ccccc2Br)C2=C(CCCC2=O)N1 (centres undefined)
[8]
  pEC50: inactive

## Cc1ccccc1NC(=O)C1=C(c2ccccc2)NC2=C(C(=O)CCC2)C1c1ccco1 (centres undefined)
[6]
  pEC50: inactive

## CC1=C(C(=O)Nc2cc(Cl)ccc2Cl)C(CC2CCN(C(=O)OC(C)(C)C)CC2)C2=C(CCCC2=O)N1 (centres undefined)
[6]
  pEC50: inactive
[9]
  Activity: Active

## CCCC1C(C(=O)Nc2cc(Cl)ccc2Cl)=C(C)NC2=C1C(=O)CCC2 (centres undefined)
[1]
  Activity: inactive
[2]
  Activity: inactive
[3]
  Activity: inactive
[4]
  Activity: inactive
[5]
  inhibition (INH): Not Active
[10]
  remaining at 168 h: 100%
[11]
  Stability: Unstable
[12]
  Activity: Active
DRG neuron
  Activity: inactive
[13]
  remaining at 168 h: 100%
[14]
  remaining at 720 h: 100%

## CCN(CC)CCOCC1C(C(=O)Nc2cc(Cl)ccc2Cl)=C(C)NC2=C1C(=O)CCC2 (centres undefined)
[6]
  pEC50: inactive

## CC1=C(C(=O)Nc2ccccc2C)C(c2ccco2)C2=C(CCCC2=O)N1 (centres undefined)
[15]
  EC50: 0.537 µM
[1]
  Activity: inactive
[2]
  Activity: inactive
[3]
  Activity: inactive
[4]
  Activity: inactive
[5]
  inhibition (INH): Not Active

## CCC(=O)O [PROPIONIC ACID]
[16]
  EC50: 10.7 µM
[17]
  EC50: 11.7 µM

## CC1=C(C(=O)Nc2cc(Cl)ccc2Cl)C(CNC(=O)OC(C)(C)C)C2=C(CCCC2=O)N1 (centres undefined)
[6]
  pEC50: inactive

## COC(=O)C1=C(C)NC(C)=C(C(=O)Nc2ccccc2C)C1CC(C)C (centres undefined)
[6]
  pEC50: inactive

## CC1=C(C(=O)Nc2ccccc2C)C(CC(C)C)C(C(=O)c2ccccc2)=C(C)N1 (centres undefined)
[7]
  pEC50: inactive
[6]
  pEC50: inactive

From ChEMBL document CHEMBL4402580, “Structure-Activity Relationship Studies of Tetrahydroquinolone Free Fatty Acid Receptor 3 Modulators” (J Med Chem, 2020)
